Test results from ChEMBL document CHEMBL5608261, “Pharmacophore Establishment and Optimization of Saturated 1,6-Naphthyridine-Fused Quinazolinones that Inhibit Meningoencephalitis-Causing Naegleria fowleri” (J Med Chem, 2024).
pEC50: −log10 of the molar value. ≈ marks a conversion by molar mass, not a printed value.

Columns and labels:
SH-SY5Y = assay: (§1) Cytotoxicity against human SH-SY5Y cells assessed as reduction in cell viability incubated for 72 hrs by CellTiter-Glo assay; format: toxicity, cell-based; settings: sh-sy5y, 72 h
Procedure, shortened: (§2)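 SH-SY5Y cells at 2000 per well attached overnight at 37 °C. Compound from 20 mM DMSO stocks was added in triplicate as a dose series starting at 20 μM, with doxorubicin as positive control.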

[1] = Stability in CD-1 mouse plasma assessed as half-life measured upto 120 mins by LC-MS analysis; format: ADME, cell-free; settings: 2 h
[2] = Metabolic stability in human liver microsomes assessed as half-life; format: ADME, Microsome
[3] = Metabolic stability in CD-1 mouse liver microsomes assessed as half-life incubated for 60 mins by LC-MS/MS analysis; format: ADME, Microsome; settings: 1 h
Procedure, shortened: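 Half-life measured in CD-1 mouse liver microsomes with NADPH over a 60 min exposure.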

Naegleria fowleri [4] = assay: Anti-ameobic activity against Naegleria fowleri Nf69 (ATCC 30215) trophozoites assessed as inhibition of amoeba growth incubated for 48 hrs by CellTiter-Glo assay; format: functional, organism-based
Procedure, shortened: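 Axenic Nf69 trophozoites were seeded at 1 × 10^4 cells/mL in Nelson's complete medium with 10% heat-inactivated FBS. Compound was added at 20 to 0.375 μM (lower ranges for very potent compounds), with vehicle controls, for 48 h at 37 °C and 5% CO2. CellTiter-Glo luminescence gave % growth inhibition versus controls, and triplicate means were fitted to dose–response curves for EC50.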

[5] = Protein binding in CD-1 mouse plasma assessed as free fraction incubated for 4 hrs by equilibrium dialysis based LC-MS/MS analysis; format: ADME, cell-free
Naegleria fowleri [6] = assay: Anti-ameobic activity against Naegleria fowleri TY (ATCC 30107) trophozoites assessed as inhibition of amoeba growth incubated for 48 hrs by CellTiter-Glo assay; format: functional, organism-based
Procedure, shortened: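 TY strain (ATCC 30107) trophozoites, seeded at 1 × 10^4 cells/mL, were exposed 48 h (37 °C, 5% CO2) to vehicle or compound, with concentrations initially 20 to 0.375 μM. CellTiter-Glo luminescence gave % growth inhibition versus controls. EC50 was fit from triplicate runs (n = 3, ± SEM).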

[7] = Protein binding in CD-1 mouse plasma incubated for 4 hrs by equilibrium dialysis based LC-MS/MS analysis; format: ADME, cell-free; settings: CD-1, mouse, read-out: PPB (converted)
[8] = Kinetic solubility of compound at pH 7.4 incubated for 24 hrs by HPLC analysis; format: physicochemical; settings: buffer; for solubility kinetic at 24 h: pH 7.4, read-out: Kinetic_solubility; for Kinetic_solubility: pH 7.4, 24 h
[9] = Selectivity index, ratio of CC50 for cytotoxicity against human SH-SY5Y cells to EC50 for anti-amoebic activity against Naegleria fowleri Nf69 (ATCC 30215) assessed as inhibition of amoeba growth; format: toxicity, cell-based; settings: for selectivity ratio: SH-SY5Y cells, read-out: Ratio CC50/EC50
[10] = as §1; format: toxicity, cell-based; settings: SH-SY5Y cells; procedure, shortened: as §2
Naegleria fowleri [11] = assay: Anti-ameobic activity against Naegleria fowleri Nf69 (ATCC 30215) trophozoites infected in female CD-1 mouse model assessed as survival rate at 5 mg/kg, ip pre-infected for 48 hrs from day 0 followed by once daily compound administration from day 2 to day 6 and measured on day 14 post-infection relative to control; format: functional; settings: 312 h, time 13 day
Procedure, shortened: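 Female CD-1 mice (n = 6/group) were infected intranasally with Nf69 trophozoites on day 0. After a 48 h establishment period, they received IP dosing at 5 mg/kg once daily for 5 days, alongside a vehicle-only infected control group. Survival was followed for 14 days with Kaplan–Meier analysis. Survivor brain tissue was cultured for amoeba, and survival counted only mice whose brains were free of amoeba.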

[12] = Naegleria fowleri, Nf69 (ATCC 30215), 48 h

SMILES	t1/2 [3]	solubility kinetic at 24 h [8]	CC50 (SH-SY5Y)	pEC50 (Naegleria fowleri [4])	Ratio CC50/EC50 [9]	pEC50 (Naegleria fowleri [4]; [12])	selectivity ratio [9]	other results
CN1CCC[C@@H]2c3nc4cc(Cl)c(Cl)cc4c(=O)n3CC[C@H]21	6.1 min		7800 nM	7.07	90.7			Kinetic_solubility ([8]; 24 h): 98.2 µM
CN1CCC[C@@H]2c3nc4ccc(Cl)cc4c(=O)n3CC[C@H]21	11.5 min		> 20000 nM	6.55	> 71.4			Kinetic_solubility ([8]; 24 h): 129 µM
CN1CCC[C@@H]2c3nc4ccc(C(F)(F)F)cc4c(=O)n3CC[C@H]21	10.9 min			6.60	> 80			Kinetic_solubility ([8]; 24 h): 109 µM
COc1cc2nc3n(c(=O)c2cc1Cl)CC[C@@H]1[C@@H]3CCCN1CCOC(C)C (racemic)	3.1 min	65.7 µM (≈ 26.7 µg/mL)	2500 nM			6.96	22.7	
CN1CCC[C@@H]2c3nc4cc(Cl)c(Cl)cc4c(=O)n3CC[C@H]21 (racemic)		138 µM (≈ 46.7 µg/mL)		6.70			> 100	CC50 at 72 h [10]: > 20000 nM
CN1CCC[C@@H]2c3nc4ccc(Cl)cc4c(=O)n3CC[C@H]21 (racemic)	18.5 min	187 µM (≈ 56.8 µg/mL)		6.00	> 20			CC50 at 72 h [10]: > 20000 nM
CN1CCC[C@@H]2c3nc4ccc(C(F)(F)F)cc4c(=O)n3CC[C@H]21 (racemic)	21.2 min	159 µM (≈ 53.6 µg/mL)		5.96	> 18.2			CC50 at 72 h [10]: > 20000 nM
O=c1c2cc(Cl)c(Cl)cc2nc2n1CC[C@@H]1[C@@H]2CCCN1CCO (racemic)	83.1 min		> 20000 nM			7.70		Kinetic_solubility [8]: < 10 µM
C[C@@H]1[C@H](O)[C@@H](C)/C=C/C=C/C=C/C=C/C=C/C=C/C=C/[C@H](O[C@@H]2O[C@H](C)[C@@H](O)[C@H](N)[C@@H]2O)C[C@@H]2O[C@](O)(C[C@@H](O)C[C@@H](O)[C@H](O)CC[C@@H](O)C[C@@H](O)CC(=O)O[C@H]1C)C[C@H](O)[C@H]2C(=O)O [AMPHOTERICIN B]								survival at 5 mg/kg (Naegleria fowleri [11]): 17%

More lines, main results first:

t1/2 [3]	solubility kinetic at 24 h [8]	SMILES	CC50 (SH-SY5Y)	pEC50 (Naegleria fowleri [4])	Ratio CC50/EC50 [9]	pEC50 (Naegleria fowleri [4]; [12])	selectivity ratio [9]	other results
75.6 min	29.1 µM (≈ 11.3 µg/mL)	COc1cc2nc3n(c(=O)c2cc1Cl)CC[C@@H]1[C@@H]3CCCN1CC1COC1	> 20000 nM	6.31	> 40.8			t1/2 [1]: > 289 min; t1/2 [2]: 80.3 min; fraction unbound at 4 h [5]: 0.26; pEC50 (Naegleria fowleri [6]): 6.33; fraction unbound at 4 h [7]: 0.26
109 min		O=c1c2cc(Cl)c(Cl)cc2nc2n1CC[C@@H]1[C@@H]2CCCN1CC1COC1 (racemic)	> 20000 nM			8.22	> 33000	Kinetic_solubility [8]: 40 µM
> 145 min		COc1cc2nc3n(c(=O)c2cc1Cl)CC[C@@H]1[C@@H]3CCCN1CC1COC1 (racemic)	5000 nM	7.54	172			Kinetic_solubility ([8]; 24 h): 198 µM
104.6 min	136 µM (≈ 51.7 µg/mL)	COc1cc2nc3n(c(=O)c2cc1C#N)CC[C@@H]1[C@@H]3CCCN1CC1COC1 (racemic)	> 20000 nM			6.92	> 167	
> 145 min	172 µM (≈ 71.7 µg/mL)	COc1cc2nc3n(c(=O)c2cc1Cl)CC[C@@H]1[C@@H]3CCCN1CCN1CCCC1 (racemic)	> 20000 nM			6.13	> 27	
3.8 min	4.6 µM (≈ 1.78 µg/mL)	COc1cc2nc3n(c(=O)c2cc1Cl)CC[C@@H]1[C@@H]3CCCN1CC1CCC1 (racemic)	640 nM			7.82	42.7	
29.8 min	43.1 µM (≈ 18.7 µg/mL)	COc1cc2nc3n(c(=O)c2cc1Cl)CC[C@@H]1[C@@H]3CCCN1CCN1CCOCC1 (racemic)	> 20000 nM			6.28	> 38.5	
12.6 min	76.1 µM (≈ 28.5 µg/mL)	COc1cc2nc3n(c(=O)c2cc1Cl)CC[C@@H]1[C@@H]3CCCN1CC1CC1 (racemic)	1000 nM			7.64	43.5	
	3.8 µM (≈ 1.56 µg/mL)	COc1cc2nc3n(c(=O)c2cc1Cl)CC[C@@H]1[C@@H]3CCCN1Cc1cccnc1 (racemic)	> 20000 nM			6.92	> 167	
75.2 min		O=c1c2cc(Cl)c(Cl)cc2nc2n1CC[C@@H]1[C@@H]2CCCN1CCN1CCOCC1 (racemic)	> 20000 nM			7.96		Kinetic_solubility [8]: 206 µM
